ChEMBL document CHEMBL3046413, “Synthesis and insecticidal activity of some novel fraxinellone-based esters” (2012)

How the values were obtained:
Format in all cases: functional
Mythimna separata [1] = assay: Insecticidal activity against Mythimna separata (Oriental armyworm) in wheat leaves assessed as mortality rate at 1 mg/mL at 25 degC measured after 35 days by leaf-dipping method relative to control; conditions: 840 h
Summary of the method: (§1)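 Leaf-dipping assay on pre-third-instar M. separata larvae. Compounds dissolved in acetone at 1 mg/mL; fresh wheat leaves dipped 3 s, then air-dried. Acetone-treated leaves served as control. 30 larvae per compound in groups of 10 per dish, with treated leaves replenished when consumed. After 48 h, larvae were switched to untreated fresh leaves. Corrected mortality = (T − C) × 100/(1 − C); three replicates.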

Mythimna separata [2] = assay: Insecticidal activity against Mythimna separata (Oriental armyworm) in wheat leaves assessed as mortality rate at 1 mg/mL at 25 degC measured after 10 days by leaf-dipping method relative to control; conditions: 240 h; summary of the method: as §1
Mythimna separata [3] = assay: Insecticidal activity against Mythimna separata (Oriental armyworm) in wheat leaves assessed as mortality rate at 1 mg/mL at 25 degC measured after 25 days by leaf-dipping method relative to control; conditions: 600 h; summary of the method: as §1

SMILES	mortality at 1000 µg/mL (Mythimna separata [1])	mortality at 1000 µg/mL (Mythimna separata [2])	mortality at 1000 µg/mL (Mythimna separata [3])
CC1=C2C(=O)O[C@@H](c3ccoc3)[C@]2(C)CC[C@H]1OC(=O)c1ccccc1	44.4%	41.4%	44.4%
CC1=C2C(=O)O[C@@H](c3ccoc3)[C@]2(C)CC[C@H]1OC(=O)COc1cccc2cccnc12	51.9%	13.8%	37%
CC1=C2C(=O)O[C@@H](c3ccoc3)[C@]2(C)CC[C@H]1O [4ALPHA-HYDROXYFRAXINELLONE]	48.1%	20.7%	37%
C[C@@]12CCCC(COC(=O)c3ccc(Br)cc3)=C1C(=O)O[C@H]2c1ccoc1	33.3%	24.1%	29.6%
Cc1ccc(C(=O)OCC2=C3C(=O)O[C@@H](c4ccoc4)[C@]3(C)CCC2)cc1	29.6%	17.2%	29.6%
C[C@@]12CCCC(COC(=O)c3cccc(F)c3)=C1C(=O)O[C@H]2c1ccoc1	55.6%	24.1%	51.9%
CC1=C2C(=O)O[C@@H](c3ccoc3)[C@]2(C)CC[C@H]1OC(=O)c1ccncc1	66.7%	24.1%	48.1%
C[C@@]12CCCC(COC(=O)c3ccc(Cl)cc3)=C1C(=O)O[C@H]2c1ccoc1	40.7%	6.9%	25.9%
C[C@@]12CCCC(COC(=O)c3ccncc3)=C1C(=O)O[C@H]2c1ccoc1	59.3%	24.1%	48.1%
CC1=C2C(=O)O[C@@H](c3ccoc3)[C@]2(C)CC[C@H]1OC(=O)c1cccc(F)c1	44.4%	24.1%	29.6%
C[C@@]12CCCC(CO)=C1C(=O)O[C@H]2c1ccoc1	40.7%	10.3%	29.6%
CCCCCCCC(=O)OCC1=C2C(=O)O[C@@H](c3ccoc3)[C@]2(C)CCC1	33.3%	6.9%	25.9%
C[C@@]12CCCC(COC(=O)Cc3cccc4ccccc34)=C1C(=O)O[C@H]2c1ccoc1	48.1%	20.7%	33.3%
CC1=C2C(=O)O[C@@H](c3ccoc3)[C@]2(C)CC[C@H]1OC(=O)c1ccc(C#N)cc1	55.6%	20.7%	48.1%
CCCCCCCC(=O)O[C@@H]1CC[C@]2(C)C(=C1C)C(=O)O[C@H]2c1ccoc1	48.1%	10.3%	33.3%
CC1=C2C(=O)O[C@@H](c3ccoc3)[C@]2(C)CC[C@H]1OC(=O)c1cccc([N+](=O)[O-])c1	48.1%	10.3%	40.7%
CCCCCCCCCCC(=O)O[C@@H]1CC[C@]2(C)C(=C1C)C(=O)O[C@H]2c1ccoc1	48.1%	20.7%	40.7%
CC1=C2C(=O)O[C@@H](c3ccoc3)[C@]2(C)CC[C@H]1OC(=O)c1cccnc1	55.6%	20.7%	40.7%
C[C@@]12CCCC(COC(=O)c3ccc(F)cc3)=C1C(=O)O[C@H]2c1ccoc1	51.9%	10.3%	40.7%

SMILES	mortality at 1000 µg/mL (Mythimna separata [1])	mortality at 1000 µg/mL (Mythimna separata [2])	mortality at 1000 µg/mL (Mythimna separata [3])
CC1=C2C(=O)O[C@@H](c3ccoc3)[C@]2(C)CC[C@H]1OC(=O)c1ccco1	51.9%	31%	40.7%
CC(=O)O[C@@H]1C[C@H](O)[C@@]23CO[C@@H](O)[C@]1(C)[C@@H]2C[C@@H](O)[C@]1(C)[C@@H]3C(=O)[C@H](OC(C)=O)[C@@]2(C)[C@H](c3ccoc3)C[C@H]3O[C@]321 [TOOSENDANIN]	48.1%	27.6%	33.3%
C[C@@]12CCCC(COC(=O)c3cccnc3)=C1C(=O)O[C@H]2c1ccoc1	51.9%	27.6%	44.4%
C[C@@]12CCCC(COC(=O)c3cccc([N+](=O)[O-])c3)=C1C(=O)O[C@H]2c1ccoc1	44.4%	24.1%	29.6%
CC1=C2C(=O)O[C@@H](c3ccoc3)[C@]2(C)CC[C@H]1OC(=O)c1ccc(C)cc1	40.7%	24.1%	40.7%
C[C@@]12CCCC(COC(=O)c3ccc([N+](=O)[O-])cc3)=C1C(=O)O[C@H]2c1ccoc1	40.7%	13.8%	33.3%
CC1=C2C(=O)O[C@@H](c3ccoc3)[C@]2(C)CC[C@H]1OC(=O)Cc1cccc2ccccc12	51.9%	10.3%	29.6%
C[C@@]12CCCC(COC(=O)c3ccc(C#N)cc3)=C1C(=O)O[C@H]2c1ccoc1	44.4%	6.9%	25.9%
CC1=C2C(=O)O[C@@H](c3ccoc3)[C@]2(C)CCC1 [FRAXINELLONE]	44.4%	20.7%	33.3%
C[C@@]12CCCC(COC(=O)c3ccccc3)=C1C(=O)O[C@H]2c1ccoc1	29.6%	17.2%	29.6%
CC1=C2C(=O)O[C@@H](c3ccoc3)[C@]2(C)CC[C@H]1OC(=O)c1cccc(Br)c1	44.4%	20.7%	40.7%
CC1=C2C(=O)O[C@@H](c3ccoc3)[C@]2(C)CC[C@H]1OC(=O)c1ccc(F)cc1	63%	24.1%	51.9%
COc1cccc2ccc(C(=O)O[C@@H]3CC[C@]4(C)C(=C3C)C(=O)O[C@H]4c3ccoc3)nc12	63%	20.7%	48.1%
C[C@@]12CCCC(COC(=O)Cc3ccccc3)=C1C(=O)O[C@H]2c1ccoc1	44.4%	27.6%	33.3%
CC1=C2C(=O)O[C@@H](c3ccoc3)[C@]2(C)CC[C@H]1OC(=O)Cc1ccccc1	44.4%	31%	37%
CC1=C2C(=O)O[C@@H](c3ccoc3)[C@]2(C)CC[C@H]1OC(=O)c1ccc([N+](=O)[O-])cc1	51.9%	27.6%	40.7%
C[C@@]12CCCC(COC(=O)c3cccc(Br)c3)=C1C(=O)O[C@H]2c1ccoc1	33.3%	13.8%	25.9%
CC1=C2C(=O)O[C@@H](c3ccoc3)[C@]2(C)CC[C@H]1OC(=O)c1ccc(Cl)cc1	40.7%	20.7%	33.3%
CC1=C2C(=O)O[C@@H](c3ccoc3)[C@]2(C)CC[C@H]1OC(=O)c1ccc(Br)cc1	37%	24.1%	25.9%
